Data on 14 compounds can be found in PubChem BioAssay.

Active and inactive are the calls of the source.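 Rule for the calls, unless noted: active = fluorescence slope higher than the sample average by over 3 SD (cut at about -0.22 in these data, passing the limit was not always enough); inactive = the rest.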

The nature of assay [1]: inhibitors of TNFa-induced NFkB p65 translocation, primary screen, imaging, HUVEC, MLSMR starter and 10KST1 sets (AID 438;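 active = inhibition above 20% together with a positive visual image hit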;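 note: compound added about 3h40 before a 20 min TNFalpha stimulation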;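 for inhibition: signal is the nuclear over cytoplasmic p65 intensity ratio per well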). The note with it: HUVEC TNFa-induced p65 nuclear translocation; cell count: measured here: nuclei count (cytotoxicity indicator), at 2.08 µM; inhibition: at 2 µM, stronger effect = higher value, 0% TNFa-plus-vehicle, 100% no-TNFa wells.
Assay [2] is described as follows: reduction of polyQ htt aggregates in cells – imaging, exon1htt(103Q)mCFP cells, high-content imaging, primary screen (AID 483;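 active = visual image review flags a hit and inhibition of aggregation exceeds 20%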;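 note: compound exposure lasted 3 days before fixation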;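 for nuclei count: percent of the per-plate median nuclei count of sample wells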). The note with it: exon1htt(103Q)mCFP cell line, aggregate imaging, at 2 µM; inhibition of aggregation: stronger effect = higher value; nuclei count: measured here: cell count, toxicity.
Assay [3] is described as follows: endothelial E-selectin expression blockers – imaging, HUVEC, immunofluorescence, MLSMR starter and 10KST1 sets, primary screen (AID 487;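 active = visually confirmed hit in the image check and inhibition above 20%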;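 for inhibition: signal is fraction of cell area covered by stained E-selectin grains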;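 for nuclei count: 100% = median nuclei count of all wells on the same plate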). The note with it: HUVEC TNFalpha-induced E-selectin immunofluorescence imaging, at 2 µM; inhibition: stronger effect = higher value; nuclei count: measured here: cell number, toxicity.
Assay [4] has as its target Voltage-gated potassium channel subunit beta-2 (Rattus norvegicus) (UniProt P62483). Briefly: inhibitors of rat Kvbeta2 reductase activity – biochemical, NADPH fluorescence, primary screen (AID 622).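 Note: slope of raw intensity against log time taken from 70 to 1610 s.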 Particulars: recombinant KvBeta, 4-cyanobenzaldehyde reduction, at 10 µM, stronger effect = higher value.
For assay [5] the target is unchanged. Briefly: enhancers of rat Kvbeta2 NADPH turnover – biochemical, NADPH fluorescence, primary screen (AID 623;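 active = NADPH fluorescence slope more negative than the mean of all samples by about 3 SD, 99.7% confidence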;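 note: fluorescence intensity change per second fitted from 20 to 320 s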). The note with it: Recombinant KvBeta, NADPH fluorescence decrease slope, 10 min; at 10 µM; stronger effect = lower value.
Assay [6] deals with Alpha-2C adrenergic receptor (Homo sapiens) (UniProt P18825). Briefly: compounds altering alpha2C-coupled GIRK flux – cell-based, HEK293 alpha2C/GIRK1/2, thallium flux, primary screen (AID 624;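 active = fluorescence slope after compound addition differing from the mean of all screened samples at 99.7% confidence, in either direction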;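 note: slope of fluorescence ratio to pre-addition baseline per second over 15 to 24 s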). Particulars: thallium flux BTC fluorescence, at 10 µM, actives lie on both sides.
Assay [7] in a line: inhibitors of larval lipid processing in zebrafish, primary screen, whole organism, PED6 fluorescence, gall bladder and intestine (AID 686;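 active = a full or partial loss of lipid-probe fluorescence in the fish gall bladder, intestine or both, judged by eye; inactive = no fluorescence loss, or compound toxic to the fish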;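 note: larvae 5 to 7 days old with five fish per well; signal comes from phospholipase A2 cleavage of quenched PED6 carried via bile; overnight exposure to compound and PED6 before scoring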). Particulars: Zebrafish larvae PED6 lipid processing, fluorescence scoring; screened at 20 µM (by protocol). In short, it runs like this:
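System: live zebrafish larvae aged 5-7 days, whole organism; measure: graded gall bladder and intestinal fluorescence inhibition per well; incubation: overnight exposure; reagent: ingested quenched lipid PED6 at 100 nM; signal: By-eye fluorescence microscopy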

Assay [8] can be described thus: blockers of RIG-like receptor reporter activation – cell-based, Sendai virus stimulus, luciferase, 10K MLSCN set, TLR/RLR signaling modifier project, primary screen (AID 602276;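 active = inhibition at or above 50% at 10 µM; inactive = inhibition below 50%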;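 note: firefly luciferase from ISG56 promoter only with Renilla not read in this screen; 0% = Sendai virus plus DMSO and 100% = medium plus DMSO without virus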). The note with it: HEK293 RL24 IRF3 luciferase reporter, at 10 µM, stronger effect = higher value. In general terms: In a reporter assay the amount or activity of a reporter protein is the signal.
Assay [9] is described as follows: TLR3 IRF3 reporter activation blockers – cell-based, poly I:C stimulus, luciferase, 10K MLSCN set, primary screen (AID 602277;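 active = inhibition of the reporter signal at or above 50%; inactive = inhibition below 50%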). The note with it: HEK293-TLR3 RL24 IRF3 luciferase reporter, at 10 µM, stronger effect = higher value.

Voltage-gated potassium channel subunit beta-2 (Rattus norvegicus), sequence (P62483 whole entry, looked up): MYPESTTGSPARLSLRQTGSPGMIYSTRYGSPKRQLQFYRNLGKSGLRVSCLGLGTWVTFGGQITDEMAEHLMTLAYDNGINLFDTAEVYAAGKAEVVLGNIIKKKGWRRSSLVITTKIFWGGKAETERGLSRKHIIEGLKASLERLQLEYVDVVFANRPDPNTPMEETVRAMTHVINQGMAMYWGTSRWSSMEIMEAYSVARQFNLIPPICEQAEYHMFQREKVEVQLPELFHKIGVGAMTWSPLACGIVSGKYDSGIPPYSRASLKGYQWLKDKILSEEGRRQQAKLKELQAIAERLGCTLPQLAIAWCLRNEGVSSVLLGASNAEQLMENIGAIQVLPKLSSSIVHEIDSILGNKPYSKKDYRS
Alpha-2C adrenergic receptor (Homo sapiens), sequence (P18825 whole entry, looked up): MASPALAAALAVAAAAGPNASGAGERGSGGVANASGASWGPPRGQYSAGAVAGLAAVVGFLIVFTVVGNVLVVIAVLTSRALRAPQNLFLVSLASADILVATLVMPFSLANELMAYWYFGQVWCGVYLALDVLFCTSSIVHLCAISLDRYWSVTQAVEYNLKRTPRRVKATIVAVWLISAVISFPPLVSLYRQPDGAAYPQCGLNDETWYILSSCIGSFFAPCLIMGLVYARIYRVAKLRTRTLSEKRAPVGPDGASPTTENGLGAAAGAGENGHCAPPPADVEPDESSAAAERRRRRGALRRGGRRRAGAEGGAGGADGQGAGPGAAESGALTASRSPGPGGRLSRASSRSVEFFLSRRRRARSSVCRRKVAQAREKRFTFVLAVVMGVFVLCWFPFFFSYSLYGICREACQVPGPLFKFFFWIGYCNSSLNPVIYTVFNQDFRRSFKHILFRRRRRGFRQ

In general, inhibition refers to the drop in the measured response relative to a control, in per cent. For the compound `CCN(CC)S(=O)(=O)c1cccc(-c2nnc(SCCOc3ccccc3C)o2)c1`, the cell count in assay [1] is 356. Moreover, the inhibition was 0.4% (inactive) in [1], 3.8% (inactive) in [3], 9.64% (inactive) in assay [8] and -24.4% (inactive) in assay [9]. Also, the inhibition of aggregation in assay [2] is -13.5% (inactive). Also, the nuclei count in assay [2] was 95.4%; in [3], 114%. Also, in assay [4], the fluorescence slope was -0.458 (inactive). In addition, in assay [5], the NADPH fluorescence slope is -8e-05 (inactive). Also, the slope in [6] is 0.00732 (inactive). Moreover, the result in assay [7] was inactive.
As to `CCN1C(=O)/C(=C/N(C)c2ccccc2)OC1=S`, the cell count in [1] was found to be 592. Also, the inhibition in [1] is -12.2% (inactive); in assay [3], 34.8% (inactive); in assay [8], -11.5% (inactive); in [9], -64.8% (inactive). In addition, the inhibition of aggregation in [2] was 12.1% (inactive). For the same compound, the nuclei count in assay [2] was 84.4%; in [3], 93.7%. For the same compound, the fluorescence slope in [4] is -0.469 (inactive). The NADPH fluorescence slope in [5] is -5.3e-05 (inactive). Further, the slope in assay [6] was 0.00485 (inactive). Moreover, the outcome in [7] was inactive.
Take `CCOC(=O)C1CCCN(C(=O)Cc2ccc(OC)c(OC)c2)C1` (stereo not drawn): the cell count in assay [1] was determined as 705. In addition, the inhibition is 2.6% (inactive) in assay [1], -124% (inactive) in assay [3], 18.6% (inactive) in assay [8] and 17.7% (inactive) in [9]. The inhibition of aggregation in assay [2] was 2.1% (inactive). Besides, the nuclei count in assay [2] was determined as 100%; in assay [3], 104%. For the same compound, the fluorescence slope in assay [4] is -0.443 (inactive). Besides, the NADPH fluorescence slope in assay [5] was -4.9e-05 (inactive). Also, in [6], the slope is 0.00479 (inactive). The call in assay [7] was inactive.
Consider `Cc1onc(-c2ccccc2)c1C(=O)NCCN1CCOCC1`, for which the cell count in assay [1] is 387. The inhibition was 5% (inactive) in [1], 9.3% (inactive) in assay [3], 0.171% (inactive) in assay [8] and 0.994% (inactive) in assay [9]. For the same compound, the inhibition of aggregation in assay [2] was -14% (inactive). Also, the nuclei count in [2] was determined as 129%; in [3], 93.5%. Moreover, the fluorescence slope in assay [4] was -0.38 (inactive). The NADPH fluorescence slope in assay [5] is -2.2e-05 (inactive). The slope in assay [6] is 0.0053 (inactive). Further, in assay [7], the compound was called inactive.
In the case of `CCCn1c(=O)c(C(=O)NCc2ccccn2)c(O)c2ccccc21`, the cell count in [1] turned out to be 345. Further, the inhibition in assay [1] is 4.2% (inactive); in [3], -32.3% (inactive); in assay [8], -22.2% (inactive); in assay [9], -53.3% (inactive). In addition, in [2], the inhibition of aggregation is -20.9% (inactive). Further, the nuclei count stood at 111% in assay [2] and 108% in [3]. For the same compound, the fluorescence slope in assay [4] is -0.403 (inactive). In addition, the NADPH fluorescence slope in assay [5] was -9e-05 (inactive). Further, the slope in assay [6] was 0.00521 (inactive). In addition, in assay [7], the outcome was inactive.
Consider `CC1CCCC(C)N1CCNC(=O)C1CCN(S(=O)(=O)N2CCCCC2)CC1` (stereo not drawn), for which, in assay [1], the cell count was 383. Also, the inhibition in assay [1] is 4.2% (inactive); in assay [3], -93.7% (inactive); in [8], -6.08% (inactive); in assay [9], -0.147% (inactive). Also, the inhibition of aggregation in assay [2] is 17.2% (inactive). For the same compound, the figures for the nuclei count in assay [2] and in [3] were 104% and 115%, respectively. Further, the fluorescence slope in [4] is -0.384 (inactive). Moreover, the NADPH fluorescence slope in [5] was 1.9e-05 (inactive). Moreover, the slope in assay [6] was 0.00471 (inactive). Further, in assay [7], the outcome was inactive.
As for `O=C(CN1CCC(n2nnc3ccccc32)CC1)Nc1ccc2c(c1)CCC2`, the cell count in [1] came to 643. The inhibition was -9.3% (inactive) in assay [1], -27% (inactive) in [3], 16% (inactive) in [8] and 19% (inactive) in [9]. In [2], the inhibition of aggregation was 4.8% (inactive). Moreover, the figures for the nuclei count in [2] and in assay [3] were 96.4% and 107%, respectively. Also, the fluorescence slope in assay [4] is -0.42 (inactive). Further, the NADPH fluorescence slope in assay [5] was -4.8e-05 (inactive). Besides, the slope in [6] is 0.00413 (inactive). In [7], the result was inactive.
As for `O=C(Nc1ccncc1)c1cc2ccccc2o1`, the cell count in assay [1] is 165. Further, the inhibition is 2.1% (inactive) in [1], -106% (inactive) in assay [3], -36.5% (inactive) in assay [8] and -115% (inactive) in assay [9]. For the same compound, in assay [2], the inhibition of aggregation was 35.8% (inactive). Besides, the results for the nuclei count in assay [2] and in [3] were 101% and 140%, respectively. Besides, the fluorescence slope in [4] is -0.382 (inactive). Moreover, the NADPH fluorescence slope in [5] was -4.4e-05 (inactive). In addition, the slope in assay [6] was 0.00527 (inactive). The outcome in assay [7] was “inactive; toxic”.
Turning to `COc1ccccc1C1N(c2ccc(F)cc2)C(=O)C2CCCN21` (stereo not drawn), the cell count in [1] worked out at 429. Besides, the inhibition is -3.9% (inactive) in assay [1], 27.9% (inactive) in assay [3], 9.07% (inactive) in assay [8] and 14.8% (inactive) in assay [9]. Moreover, in assay [2], the inhibition of aggregation was 7.1% (inactive). In addition, the values for the nuclei count in assay [2] and in assay [3] were 84.3% and 91.4%, respectively. Moreover, the fluorescence slope in [4] is -0.377 (inactive). Also, the NADPH fluorescence slope in assay [5] is -7.5e-05 (inactive). Also, the slope in assay [6] is 0.00544 (inactive). In addition, the compound was called inactive in assay [7].
For `Cc1cnc(NC(=O)CSc2nnc(-c3ccccc3)n2Cc2ccccc2)s1`, the cell count in assay [1] came to 682. Further, the inhibition in assay [1] is -5.5% (inactive); in assay [3], -19.9% (inactive); in assay [8], -3.73% (inactive); in assay [9] it was -7.1% (inactive). In assay [2], the inhibition of aggregation was 14.8% (inactive). In addition, the values for the nuclei count in assay [2] and in [3] were 102% and 105%, respectively. Besides, in [4], the fluorescence slope was -0.493 (inactive). Besides, in assay [5], the NADPH fluorescence slope was 5.3e-05 (inactive). Besides, the slope in assay [6] was 0.00426 (inactive). Moreover, the result in assay [7] was inactive.
With `COc1ccc(S(=O)(=O)NCCSCc2ccco2)cc1Cl`, the cell count in [1] was determined as 362. For the same compound, the inhibition is 4.4% (inactive) in assay [1], 13.2% (inactive) in assay [3], 20.4% (inactive) in assay [8] and 19.9% (inactive) in assay [9]. The inhibition of aggregation in [2] is 13% (inactive). The nuclei count in [2] amounted to 94%; in [3], 108%. For the same compound, the fluorescence slope in assay [4] was -0.424 (inactive). Moreover, the NADPH fluorescence slope in assay [5] is -6.4e-06 (inactive). In addition, in assay [6], the slope is 0.00484 (inactive). In addition, the compound was called inactive in assay [7].
Turning to `COc1cccc(CN2C(=O)C3(C(C#N)=C(N)OC4=C3C(=O)CCC4)c3ccccc32)c1` (stereo not drawn), the cell count in assay [1] amounted to 352. In addition, the inhibition is -0.9% (inactive) in assay [1], -15.9% (inactive) in assay [3], 12.7% (inactive) in assay [8] and 14.6% (inactive) in [9]. The inhibition of aggregation in assay [2] was -11.5% (inactive). Further, the nuclei count in assay [2] turned out to be 94.1%; in [3] it was 77.7%. Also, the fluorescence slope in assay [4] was -0.414 (inactive). In addition, the NADPH fluorescence slope in assay [5] was -5.5e-05 (inactive). Moreover, the slope in assay [6] was 0.00531 (inactive). Moreover, the call in [7] was inactive.
Turning to `Cc1cc(C(=O)N2CCCc3ccccc32)no1`, the cell count in assay [1] turned out to be 312. Further, the inhibition was -4.5% (inactive) in assay [1], -10.5% (inactive) in assay [3], -8.74% (inactive) in assay [8] and -14.5% (inactive) in [9]. Moreover, in [2], the inhibition of aggregation was 13% (inactive). In addition, the figures for the nuclei count in assay [2] and in assay [3] were 77.3% and 89.2%, respectively. Also, the fluorescence slope in assay [4] was -0.39 (inactive). The NADPH fluorescence slope in assay [5] was -4.1e-06 (inactive). The slope in assay [6] was 0.00507 (inactive). In [7], the call was inactive.
As to `CCCCCCC(c1c(C)n(C)n(-c2ccccc2)c1=O)c1c(C)n(C)n(-c2ccccc2)c1=O`, in assay [1], the cell count is 272. The inhibition was -12.6% (inactive) in [1], -39.4% (inactive) in [3], 7.89% (inactive) in assay [8] and 7.24% (inactive) in assay [9]. For the same compound, in assay [2], the inhibition of aggregation was 21% (inactive). In addition, the nuclei count was determined as 59.4% in assay [2] and 102% in [3]. Moreover, in [4], the fluorescence slope was -0.407 (inactive). Besides, the NADPH fluorescence slope in assay [5] was -5e-05 (inactive). In addition, the slope in [6] is 0.00514 (inactive). Also, the result in assay [7] was inactive.
